PMI act hi M6P – increases human PMI activity with near-saturating mannose 6-phosphate | coupled PMI enzyme assay, resazurin fluorescence, 20 min; stronger effect = higher value; 1 = untreated enzyme, 0 = substrate-free blank | P34949 | activation factor at 20 µM | AID 1216 | 190,000 compounds, 0.34% hits;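 active = activation factor of 2 or more at 20 µM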
Target sequence (P34949 whole entry, looked up): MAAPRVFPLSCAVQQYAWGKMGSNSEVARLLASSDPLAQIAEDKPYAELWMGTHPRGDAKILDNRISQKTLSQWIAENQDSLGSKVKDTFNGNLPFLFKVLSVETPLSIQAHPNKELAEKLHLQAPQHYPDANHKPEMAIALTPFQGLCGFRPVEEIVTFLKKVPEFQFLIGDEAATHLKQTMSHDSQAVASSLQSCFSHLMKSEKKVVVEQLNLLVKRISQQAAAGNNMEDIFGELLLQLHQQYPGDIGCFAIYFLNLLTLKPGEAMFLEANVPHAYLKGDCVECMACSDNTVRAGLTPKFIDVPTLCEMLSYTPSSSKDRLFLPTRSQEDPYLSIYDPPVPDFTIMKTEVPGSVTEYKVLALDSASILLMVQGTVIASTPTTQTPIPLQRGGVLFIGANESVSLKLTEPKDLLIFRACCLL
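Test system: human phosphomannose isomerase with PGI, G6PDH, diaphorase coupling enzymes; Amount: PMI at 15 ng/mL final; Reagent: Mannose-6-phosphate 1.0 mM (near-saturating) plus 0.22 mM NADP+; Timing: 20 min, room temperature; Technique: resorufin fluorescence at Ex 544/Em 590 nm; Dosing: 20 µM single dose.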
L major viab – Leishmania major promastigote growth inhibition; Leishmania major promastigotes, resazurin fluorescence viability; inhibition, % at 10 µM; 200,000 compounds, 9% hits; AID 1063; in the data active = inhibition above about 50%;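 note: promastigotes grown with compound for 44 hours at 28 °C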
bCat KO growth – beta-catenin-lacking colon tumor cell growth suppression; HCT116 beta-catenin knockout viability, CellTiter-Glo, 60 h; stronger effect = lower value; viability, % at 10 µM; 140,000 compounds, 1.5% hits; AID 818;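 active = viability at or under a set limit, the compound median less 4 SD, cut at about 6% in these data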
HCT116 PTEN-null – PTEN-deleted cell growth suppression; 140,000 compounds, 1.2% hits; HCT116 PTEN-null viability, CellTiter-Glo, 60 h; stronger effect = lower value; viability, % at 10 µM; AID 827;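 active = viability at or below a set limit, 4 SD under the median of all tested compounds, cut at about 3.7% in these data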;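 note: PTEN knockout HCT116 line with beta catenin targeted HCT116 as companion control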
PMI act – phosphomannose isomerase (human) activation. purified human PMI, coupled resazurin fluorescence, 20 min; stronger effect = higher value; 1 = vehicle control, 0 substrate-free wells. 190,000 compounds, 0.005% hits. activation factor at 20 µM;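 active = activation factor of 2 or more at 20 µM, relative to plate controls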
Of the large screens only hits and unclear results are named; the others gave an inactive call. Compounds with a hit are over-represented: about 9.6% of the library has one in this group of screens.

CCCOc1ccc(Cl)cc1CN1CCOCC1	none
CCOC(=O)N1CCN(C(=O)c2ccc(OC(C)=O)cc2)CC1	none (no result: bCat KO growth, HCT116 PTEN-null)
CCOC(=O)C1(Cc2ccccc2)CCN(Cc2csc(C(C)=O)c2)CC1	L major viab 86 (no result: bCat KO growth, HCT116 PTEN-null)
Cc1cccc(CSCCNC(=O)c2ccc(CN3CCOCC3)cc2)c1	L major viab 86
Cc1cccc(OCCOc2ccccc2C=C(C#N)C#N)c1	L major viab 94
CN(C)CCCN(C(=O)/C=C/c1cccs1)c1nc2c(F)cccc2s1	L major viab 97 (no result: bCat KO growth, HCT116 PTEN-null)
O=[N+]([O-])c1cc(C(F)(F)F)ccc1NCCCN1CCOCC1	L major viab 87.7 (no result: bCat KO growth, HCT116 PTEN-null)
CCC(NC(=O)c1ccc(C#CC2(O)CCCCC2)cc1)C(=O)O (stereo not given)	none (no result: bCat KO growth, HCT116 PTEN-null)
CCCCNC(=O)/C=C/c1ccc(OC)c(Br)c1	none
O=C(CCCn1cnc([N+](=O)[O-])n1)Nc1cc(Cl)ccc1O	L major viab 71.6 (no result: bCat KO growth, HCT116 PTEN-null)
Cc1ccc2[nH]c(=O)c3cc(C(=O)N(C)Cc4ccco4)sc3c2c1	L major viab 56
Cn1c(=O)c2c(SCc3cccnc3)nc(CC(C)(C)C)nc2n(C)c1=O	L major viab 91.3
O=C(N/C(=C/c1cccc([N+](=O)[O-])c1)C(=O)N1CCCCCC1)c1cccs1	L major viab 61
CSc1ncc(CN2CCN(CCC(C)C)C(CCO)C2)cn1 (stereo not given)	none (no result: bCat KO growth, HCT116 PTEN-null)
CC1(C)Oc2ccc(NC(=O)c3ccco3)cc2O1	none
O=C(CN1CCN(c2ccccc2)CC1)Nc1ccc2c(c1)OCCO2	none (no result: bCat KO growth, HCT116 PTEN-null)
O=C(Nc1nc(-c2ccc(S(=O)(=O)N3CCOCC3)cc2)cs1)c1ccccc1	L major viab 73.4
CC(C)(C)N1C(=O)c2ccccc2NC(=O)N1Cc1ccc(Br)cc1	L major viab 99
CC1(C)CC(=O)c2cc(NC(=O)c3ccc(F)cc3)c(=O)oc2C1	none (no result: bCat KO growth, HCT116 PTEN-null)
COc1ccc(C)cc1-n1nnnc1SCC(=O)Nc1cccnc1Cl	L major viab 92
O=C(c1cccc(Cl)c1)N1CCC(N2CCC(C(=O)N3CCOCC3)CC2)CC1	none (no result: bCat KO growth, HCT116 PTEN-null)
CN(C)CCCN(C(=O)CCOc1ccccc1)c1nc2c(F)cccc2s1	L major viab 50 (no result: bCat KO growth, HCT116 PTEN-null)
CN1CCN(S(=O)(=O)c2ccc3c(c2)OCCO3)CC1	none
COc1ccc(C2(C(=O)NC3CCCCC3)CCOCC2)cc1OC	none
CC[C@@H](C)C(N)c1cn([C@@H](CCC(=O)O)C(=O)N2CCNCC2)nn1 (stereo not given in full)	none (no result: bCat KO growth, HCT116 PTEN-null)
Cc1cc2c(cc1C)NC(c1nc3ccccc3[nH]1)C1=C(CC(C)(C)CC1=O)N2 (stereo not given)	L major viab 91
CC(=O)NC(c1ccc(Cl)cc1)c1c(O)ccc2ccc(O)cc12 (stereo not given)	none (no result: bCat KO growth, HCT116 PTEN-null)
CCN1C(=O)/C(=C2/Sc3ccc(OC)cc3N2C)SC1=Nc1cccc(O)c1	L major viab 99
CCn1c2ccccc2c2cc(C3C(C#N)=C(N)Oc4n[nH]c(COC)c43)ccc21 (stereo not given)	L major viab 89, bCat KO growth 2.3
C/C(=N\Nc1ccc([N+](=O)[O-])cc1)c1cccc(N)c1	L major viab 61.2
Cc1ccn2cc(-c3cccc(NC(=O)C(C)C)c3)nc2c1	none (no result: bCat KO growth, HCT116 PTEN-null)
COc1ccc(C2=CC(=O)OC3(CCCC3)O2)cc1	none
Cc1ccc(N2C(=O)c3cccc4c(Oc5ccccc5[N+](=O)[O-])ccc(c34)C2=O)c(C)c1	L major viab 97.4
COc1ccccc1N1CCN(C(=O)c2ccc3nc(-c4ccco4)c(-c4ccco4)nc3c2)CC1	none
O=C(N/N=C/c1ccccn1)c1cc(-c2ccc(Cl)cc2)nc2ccccc12	L major viab 98, bCat KO growth 3.7, HCT116 PTEN-null 3.2
C=CCSc1nnc(CC(OC)OC)n1-c1ccccc1	none (no result: bCat KO growth, HCT116 PTEN-null)
COc1ccc(C(=O)COc2ccc(F)cc2)c(O)c1C	none (no result: bCat KO growth, HCT116 PTEN-null)
Cc1cc(S(=O)(=O)Nc2ccc3c(c2)n(C)c(=O)n3C)ccc1F	none (no result: bCat KO growth, HCT116 PTEN-null)
COc1ccc(NC(=O)C2CCCN(S(=O)(=O)c3ccc4c(c3)oc(=O)n4C)C2)c(OC)c1 (stereo not given)	none
Cc1cccc(-n2c(=O)[nH]c3c(C(N)=O)nc(-c4ccccc4Cl)nc32)c1	bCat KO growth 1.8, HCT116 PTEN-null 1.5
